Data on five compounds can be found in ChEMBL document CHEMBL4715770, “Inhibition of Low Molecular Weight Protein Tyrosine Phosphatase by an Induced-Fit Mechanism” (J Med Chem, 2016).

The target of assay [1] is T1, Receptor-type tyrosine-protein phosphatase C (Homo sapiens, UniProt P08575).
T1 sequence (P08575 whole entry): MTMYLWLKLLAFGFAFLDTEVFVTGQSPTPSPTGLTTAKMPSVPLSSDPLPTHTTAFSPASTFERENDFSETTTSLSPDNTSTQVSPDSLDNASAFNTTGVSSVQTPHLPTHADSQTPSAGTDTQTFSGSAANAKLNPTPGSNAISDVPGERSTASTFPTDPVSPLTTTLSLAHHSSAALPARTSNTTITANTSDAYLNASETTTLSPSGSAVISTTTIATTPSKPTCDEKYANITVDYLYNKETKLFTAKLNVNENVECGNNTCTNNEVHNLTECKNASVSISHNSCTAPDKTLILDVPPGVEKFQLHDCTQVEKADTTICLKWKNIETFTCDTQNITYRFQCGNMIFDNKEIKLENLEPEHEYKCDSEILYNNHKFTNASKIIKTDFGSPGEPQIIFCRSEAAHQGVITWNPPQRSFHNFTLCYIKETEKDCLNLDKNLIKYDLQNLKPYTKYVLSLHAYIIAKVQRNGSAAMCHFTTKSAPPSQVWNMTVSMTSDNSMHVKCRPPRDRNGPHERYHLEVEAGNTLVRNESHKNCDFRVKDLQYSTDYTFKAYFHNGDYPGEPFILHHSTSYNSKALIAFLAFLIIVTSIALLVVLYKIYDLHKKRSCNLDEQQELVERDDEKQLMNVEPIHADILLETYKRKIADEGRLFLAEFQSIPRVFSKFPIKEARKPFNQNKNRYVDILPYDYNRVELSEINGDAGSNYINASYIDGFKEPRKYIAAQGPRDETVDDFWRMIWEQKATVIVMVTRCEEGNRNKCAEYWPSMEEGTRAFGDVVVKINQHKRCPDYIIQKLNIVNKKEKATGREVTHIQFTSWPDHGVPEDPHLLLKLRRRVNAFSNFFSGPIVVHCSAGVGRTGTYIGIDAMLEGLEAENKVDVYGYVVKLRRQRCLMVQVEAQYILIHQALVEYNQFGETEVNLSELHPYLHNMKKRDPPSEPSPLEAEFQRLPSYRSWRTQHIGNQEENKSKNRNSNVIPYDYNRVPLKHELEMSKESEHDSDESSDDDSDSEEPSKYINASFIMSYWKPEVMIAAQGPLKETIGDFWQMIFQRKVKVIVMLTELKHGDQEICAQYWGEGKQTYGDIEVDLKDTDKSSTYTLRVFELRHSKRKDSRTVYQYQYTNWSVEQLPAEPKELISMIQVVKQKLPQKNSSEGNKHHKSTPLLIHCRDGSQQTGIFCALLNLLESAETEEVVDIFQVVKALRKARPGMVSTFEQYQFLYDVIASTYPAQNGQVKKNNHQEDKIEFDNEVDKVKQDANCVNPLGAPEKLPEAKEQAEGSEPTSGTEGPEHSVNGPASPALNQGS
Description: Inhibition of His-tagged CD45 (unknown origin) expressed in Escherichia coli BL21 cells using para-nitrophenyl phosphate as substrate incubated for 5 to 10 mins by microplate reader based spectrophotometric analysis.

The target of assay [2] is T2, Low molecular weight phosphotyrosine protein phosphatase (Homo sapiens, UniProt P24666).
T2 sequence (P24666 whole entry): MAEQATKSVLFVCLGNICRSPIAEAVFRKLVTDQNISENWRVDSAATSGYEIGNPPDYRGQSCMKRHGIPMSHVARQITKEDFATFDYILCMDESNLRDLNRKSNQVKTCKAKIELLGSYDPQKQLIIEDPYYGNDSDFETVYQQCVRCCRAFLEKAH
Description: Inhibition of His-tagged LMW-PTP isoform A (unknown origin) expressed in Escherichia coli BL21 cells using para-nitrophenyl phosphate as substrate incubated for 5 to 10 mins by microplate reader based spectrophotometric analysis.

In assay [3] the target is T3, Tyrosine-protein phosphatase non-receptor type 22 (Homo sapiens, UniProt Q9Y2R2).
T3 sequence (Q9Y2R2 whole entry): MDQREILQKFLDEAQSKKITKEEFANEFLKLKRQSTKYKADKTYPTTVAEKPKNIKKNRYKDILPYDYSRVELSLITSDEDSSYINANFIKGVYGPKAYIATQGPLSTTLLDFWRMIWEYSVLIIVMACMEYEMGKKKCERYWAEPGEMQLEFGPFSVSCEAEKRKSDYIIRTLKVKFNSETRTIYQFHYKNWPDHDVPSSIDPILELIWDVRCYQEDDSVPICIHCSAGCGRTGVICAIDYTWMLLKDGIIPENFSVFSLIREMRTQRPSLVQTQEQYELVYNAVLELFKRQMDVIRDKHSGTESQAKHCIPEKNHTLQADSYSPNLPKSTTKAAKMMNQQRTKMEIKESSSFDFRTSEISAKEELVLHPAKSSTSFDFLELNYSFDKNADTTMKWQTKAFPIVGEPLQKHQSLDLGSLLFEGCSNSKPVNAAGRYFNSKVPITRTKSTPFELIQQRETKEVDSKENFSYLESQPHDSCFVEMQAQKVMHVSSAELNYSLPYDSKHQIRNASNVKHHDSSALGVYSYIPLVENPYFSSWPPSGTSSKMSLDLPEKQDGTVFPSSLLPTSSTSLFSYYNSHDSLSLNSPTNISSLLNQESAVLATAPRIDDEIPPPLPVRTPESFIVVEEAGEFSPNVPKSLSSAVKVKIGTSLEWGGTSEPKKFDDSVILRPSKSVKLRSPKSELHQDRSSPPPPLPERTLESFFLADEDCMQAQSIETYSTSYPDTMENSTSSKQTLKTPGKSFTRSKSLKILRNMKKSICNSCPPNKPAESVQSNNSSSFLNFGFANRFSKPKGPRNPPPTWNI
Description: Inhibition of His-tagged LYP (unknown origin) expressed in Escherichia coli BL21 cells using para-nitrophenyl phosphate as substrate incubated for 5 to 10 mins by microplate reader based spectrophotometric analysis.

Assay [4] addresses Tyrosine-protein phosphatase non-receptor type 13 (Homo sapiens, UniProt Q12923). Description: Inhibition of His-tagged FAP1 (unknown origin) expressed in Escherichia coli BL21 cells using para-nitrophenyl phosphate as substrate incubated for 5 to 10 mins by microplate reader based spectrophotometric analysis.
Assay [5] addresses Low molecular weight phosphotyrosine protein phosphatase (Homo sapiens) (UniProt P24666). Description: Inhibition of LMW-PTP isoform A in human HepG2 cells assessed as increase in insulin-induced Akt phosphorylation pretreated for 2 hrs followed by insulin stimulation and measured after 30 mins by Western blot analysis. Format: cell-based. The settings on record: dose 2-16 µM. The procedure, abridged: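 HepG2 cells in DMEM with 10% FBS at 37 °C and 5% CO2 were grown to 60-80% confluence and serum-starved overnight. They were given vehicle or compound for 2 h, then 50 nM insulin for 30 min. Lysates were run on 10% SDS-PAGE and immunoblotted for phospho-AKT and total AKT with ECL detection. Densitometric pAKT/AKT ratios were normalized to vehicle.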
(A western blot detects proteins with antibodies after separation by electrophoresis.)

Sequence of Tyrosine-protein phosphatase non-receptor type 13 (Q12923 whole entry, canonical isoform): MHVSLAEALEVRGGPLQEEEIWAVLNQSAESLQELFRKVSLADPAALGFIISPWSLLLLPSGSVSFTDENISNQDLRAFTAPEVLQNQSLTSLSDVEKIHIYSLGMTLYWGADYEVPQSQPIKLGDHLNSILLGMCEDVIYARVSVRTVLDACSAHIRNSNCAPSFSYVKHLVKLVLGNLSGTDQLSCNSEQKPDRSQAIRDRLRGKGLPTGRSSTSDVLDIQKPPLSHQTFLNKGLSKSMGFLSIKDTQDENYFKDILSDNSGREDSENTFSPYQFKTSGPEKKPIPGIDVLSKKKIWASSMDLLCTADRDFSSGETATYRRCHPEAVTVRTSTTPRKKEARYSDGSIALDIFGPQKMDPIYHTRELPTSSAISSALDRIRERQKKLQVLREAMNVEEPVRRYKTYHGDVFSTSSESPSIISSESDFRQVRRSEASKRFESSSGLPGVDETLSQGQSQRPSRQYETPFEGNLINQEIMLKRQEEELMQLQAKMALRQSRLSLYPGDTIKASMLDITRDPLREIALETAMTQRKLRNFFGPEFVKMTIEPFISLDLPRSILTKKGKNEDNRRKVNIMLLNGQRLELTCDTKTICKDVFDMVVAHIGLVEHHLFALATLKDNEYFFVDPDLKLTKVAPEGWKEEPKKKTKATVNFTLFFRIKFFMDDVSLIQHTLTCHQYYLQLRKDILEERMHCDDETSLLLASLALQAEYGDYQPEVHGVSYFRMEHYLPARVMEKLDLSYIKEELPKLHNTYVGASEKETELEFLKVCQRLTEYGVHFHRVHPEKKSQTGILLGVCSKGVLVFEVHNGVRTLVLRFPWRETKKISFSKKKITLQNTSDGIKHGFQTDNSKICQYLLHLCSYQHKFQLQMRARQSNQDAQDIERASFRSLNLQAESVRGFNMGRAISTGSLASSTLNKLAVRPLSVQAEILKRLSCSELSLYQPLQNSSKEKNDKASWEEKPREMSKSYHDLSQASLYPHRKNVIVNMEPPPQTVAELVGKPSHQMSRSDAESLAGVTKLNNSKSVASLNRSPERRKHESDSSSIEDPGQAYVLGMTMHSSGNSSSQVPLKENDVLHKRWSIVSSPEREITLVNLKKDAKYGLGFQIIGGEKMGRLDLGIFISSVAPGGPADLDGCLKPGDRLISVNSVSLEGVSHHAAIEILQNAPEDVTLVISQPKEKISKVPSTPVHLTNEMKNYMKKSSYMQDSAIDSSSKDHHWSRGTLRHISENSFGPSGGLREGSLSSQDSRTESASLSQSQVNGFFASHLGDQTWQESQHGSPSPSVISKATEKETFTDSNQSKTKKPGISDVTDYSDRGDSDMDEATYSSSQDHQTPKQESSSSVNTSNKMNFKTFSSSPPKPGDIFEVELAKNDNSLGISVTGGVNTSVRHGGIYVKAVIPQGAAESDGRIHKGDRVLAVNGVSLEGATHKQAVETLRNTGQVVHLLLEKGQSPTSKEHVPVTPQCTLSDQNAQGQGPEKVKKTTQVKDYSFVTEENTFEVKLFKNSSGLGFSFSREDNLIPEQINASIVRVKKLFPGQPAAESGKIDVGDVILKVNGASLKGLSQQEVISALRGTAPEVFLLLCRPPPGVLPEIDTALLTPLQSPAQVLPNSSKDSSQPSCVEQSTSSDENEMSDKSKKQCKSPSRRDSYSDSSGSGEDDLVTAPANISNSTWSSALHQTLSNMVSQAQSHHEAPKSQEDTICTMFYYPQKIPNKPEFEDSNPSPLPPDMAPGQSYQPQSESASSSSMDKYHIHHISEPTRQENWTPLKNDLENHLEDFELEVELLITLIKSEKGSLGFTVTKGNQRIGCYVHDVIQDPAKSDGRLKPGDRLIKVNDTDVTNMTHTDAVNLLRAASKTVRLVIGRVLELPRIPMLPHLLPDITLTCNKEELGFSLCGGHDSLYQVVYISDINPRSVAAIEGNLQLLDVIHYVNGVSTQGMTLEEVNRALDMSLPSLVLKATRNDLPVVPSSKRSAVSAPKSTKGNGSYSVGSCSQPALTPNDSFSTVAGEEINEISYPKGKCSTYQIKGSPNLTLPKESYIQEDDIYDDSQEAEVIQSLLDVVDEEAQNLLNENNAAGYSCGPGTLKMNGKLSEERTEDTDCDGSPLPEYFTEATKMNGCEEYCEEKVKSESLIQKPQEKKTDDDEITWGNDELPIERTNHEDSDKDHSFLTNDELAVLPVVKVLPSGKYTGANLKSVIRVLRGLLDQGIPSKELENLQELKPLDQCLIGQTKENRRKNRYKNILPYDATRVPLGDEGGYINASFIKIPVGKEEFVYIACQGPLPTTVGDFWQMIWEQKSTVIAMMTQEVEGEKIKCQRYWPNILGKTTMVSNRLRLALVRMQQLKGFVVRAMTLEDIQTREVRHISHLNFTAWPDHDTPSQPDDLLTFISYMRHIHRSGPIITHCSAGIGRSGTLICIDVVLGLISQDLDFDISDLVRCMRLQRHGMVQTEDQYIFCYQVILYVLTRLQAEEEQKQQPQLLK

In general, IC50 refers to the point on the concentration scale where inhibition reaches its midpoint. A higher IC50 goes with weaker potency. Turning to `O=C(Nc1ccc(OCc2ccccc2)c(Cl)c1)C(c1ccccc1)S(=O)(=O)O` (stereo unspecified), the half-maximal inhibitory concentration (IC50) in assay [1] was > 200 µM.
With `O=C(Nc1nc2ccc([N+](=O)[O-])cc2s1)C(c1ccccc1)S(=O)(=O)O` (stereo unspecified), the IC50 in assay [2] is 2.1 µM; in assay [3], > 100 µM; in assay [4], > 100 µM; in assay [1], > 100 µM. In addition, in assay [5], the inhibition result is “Dose-dependent effect”.
With `O=C(Nc1cc(C(F)(F)F)cc(C(F)(F)F)c1)C(c1ccccc1)S(=O)(=O)O` (stereo unspecified), the IC50 in assay [2] is 6.39 µM; in assay [3], > 200 µM; in assay [4] it was 76 µM; in assay [1], > 200 µM.
In the case of `Cc1c(Br)cc(NC(=O)C(c2ccccc2)S(=O)(=O)O)cc1Br` (stereo unspecified), the concentration for half-maximal inhibition (IC50) in assay [3], in assay [4] and in assay [1] was > 200 µM throughout.
As for `O=C(Nc1ccc(-n2ccnc2)cc1)C(c1ccccc1)S(=O)(=O)O` (stereo unspecified), the half-maximal inhibitory concentration (IC50) in assay [3], in assay [4] and in assay [1] was > 100 µM each time.
